Measurements reported in ChEMBL document CHEMBL4359813, “Synthesis and antimycobacterial activity of imidazo[1,2-b][1,2,4,5]tetrazines” (2019).
The source made the active and inactive calls. No cut-off for these calls is given here.

Assays:
[1] = test system: Mycolicibacterium smegmatis; test: Antimycobacterial activity against Mycobacterium smegmatis atR40 assessed as decrease in drug resistance development at 5 ug/disc after 2 to 3 days by paper disc method; assay type: functional, organism-based
Summary of the method: (§1)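 Drug-resistant M. smegmatis mc2 155 mutants, isolated on M290 agar with 3.5-4× MIC of compound and resistance re-confirmed, grown in Middlebrook 7H9 (OADC, 0.1% Tween-80, 0.4% glycerol) to OD600 1.2. Diluted 1:9:10 culture:water:M290 and poured as top layer on M290 agar. Impregnated paper discs applied; 37 °C for 2–3 days. Halos measured to nearest 1 mm; triplicates, mean ± SD versus control strain.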

[2] = test system: Mycolicibacterium smegmatis; test: Antimycobacterial activity against Mycobacterium smegmatis atR14 assessed as decrease in drug resistance development at 5 ug/disc after 2 to 3 days by paper disc method; assay type: functional, organism-based
Summary of the method: (§2)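 Mutant M. smegmatis strains were grown in Middlebrook 7H9/OADC/Tween/glycerol to OD600 1.2. Cultures were diluted 1:9:10 (culture:water:M290) and overlaid on M290 agar. Commercial or impregnated paper discs were applied and plates incubated 2–3 days at 37 °C. Inhibition halos were measured to 1 mm, run in triplicate, mean ± SD.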

[3] = test system: Mycolicibacterium smegmatis MC2 155; test: Inhibition of STPK in Mycobacterium smegmatis MC2 155 expressing aminoglycoside phophotransferase-8 assessed as growth inhibition at 350 microg/disk after 18 hrs by paper disk method
[4] = test system: Mycolicibacterium smegmatis; test: Antimycobacterial activity against Mycobacterium smegmatis atR37 assessed as decrease in drug resistance development at 5 ug/disc after 2 to 3 days by paper disc method; assay type: functional, organism-based; summary of the method: as §1
[5] = test system: Mycolicibacterium smegmatis; test: Antimycobacterial activity against Mycobacterium smegmatis atR11 assessed as decrease in drug resistance development at 5 ug/disc after 2 to 3 days by paper disc method; assay type: functional, organism-based; summary of the method: as §2
[6] = test system: Mycolicibacterium smegmatis; test: Antimycobacterial activity against Mycobacterium smegmatis atR8 assessed as decrease in drug resistance development at 5 ug/disc after 2 to 3 days by paper disc method; assay type: functional, organism-based; summary of the method: as §1
[7] = test system: Mycolicibacterium smegmatis; test: Antimycobacterial activity against Mycobacterium smegmatis atR2 assessed as decrease in drug resistance development at 5 ug/disc after 2 to 3 days by paper disc method; assay type: functional, organism-based; summary of the method: as §2
[8] = test system: Mycolicibacterium smegmatis; test: Antimycobacterial activity against Mycobacterium smegmatis atR19 assessed as decrease in drug resistance development at 5 ug/disc after 2 to 3 days by paper disc method; assay type: functional, organism-based; summary of the method: as §2
[9] = test system: Mycolicibacterium smegmatis; test: Antimycobacterial activity against Mycobacterium smegmatis atR1 assessed as decrease in drug resistance development at 5 ug/disc after 2 to 3 days by paper disc method; assay type: functional, organism-based; summary of the method: as §2
[10] = test system: Mycolicibacterium smegmatis; test: Antimycobacterial activity against Mycobacterium smegmatis atR10 assessed as decrease in drug resistance development at 5 ug/disc after 2 to 3 days by paper disc method; assay type: functional, organism-based; summary of the method: as §2
[11] = test system: Mycolicibacterium smegmatis; test: Antimycobacterial activity against Mycobacterium smegmatis atR33 assessed as decrease in drug resistance development at 5 ug/disc after 2 to 3 days by paper disc method; assay type: functional, organism-based; summary of the method: as §1
[12] = test system: Mycolicibacterium smegmatis; test: Antimycobacterial activity against Mycobacterium smegmatis atR17 assessed as decrease in drug resistance development at 5 ug/disc after 2 to 3 days by paper disc method; assay type: functional, organism-based; summary of the method: as §2
[13] = test system: Mycolicibacterium smegmatis; test: Antimycobacterial activity against Mycobacterium smegmatis atR40 assessed as decrease in drug resistance development at 100 ug/disc after 2 to 3 days by paper disc method; assay type: functional, organism-based; summary of the method: as §1
[14] = test system: Mycolicibacterium smegmatis; test: Antimycobacterial activity against Mycobacterium smegmatis atR37 assessed as decrease in drug resistance development at 100 ug/disc after 2 to 3 days by paper disc method; assay type: functional, organism-based; summary of the method: as §1
[15] = test system: Mycolicibacterium smegmatis; test: Antimycobacterial activity against Mycobacterium smegmatis atR2 assessed as decrease in drug resistance development at 100 ug/disc after 2 to 3 days by paper disc method; assay type: functional, organism-based; summary of the method: as §2
[16] = test system: Mycolicibacterium smegmatis; test: Antimycobacterial activity against Mycobacterium smegmatis atR14 assessed as decrease in drug resistance development at 100 ug/disc after 2 to 3 days by paper disc method; assay type: functional, organism-based; summary of the method: as §2
[17] = test system: Mycolicibacterium smegmatis; test: Antimycobacterial activity against Mycobacterium smegmatis atR10 assessed as decrease in drug resistance development at 100 ug/disc after 2 to 3 days by paper disc method; assay type: functional, organism-based; summary of the method: as §2
[18] = test system: Mycolicibacterium smegmatis; test: Antimycobacterial activity against Mycobacterium smegmatis atR1 assessed as decrease in drug resistance development at 100 ug/disc after 2 to 3 days by paper disc method; assay type: functional, organism-based; summary of the method: as §2
[19] = test system: Mycolicibacterium smegmatis; test: Antimycobacterial activity against Mycobacterium smegmatis atR8 assessed as decrease in drug resistance development at 100 ug/disc after 2 to 3 days by paper disc method; assay type: functional, organism-based; summary of the method: as §1
[20] = test system: Mycolicibacterium smegmatis; test: Antimycobacterial activity against Mycobacterium smegmatis atR11 assessed as decrease in drug resistance development at 100 ug/disc after 2 to 3 days by paper disc method; assay type: functional, organism-based; summary of the method: as §2

Structure (SMILES)	Activity [1]	Activity [2]	inhibition zone (IZ) [3]	Activity [4]	Activity [5]	Activity [6]	Activity [7]	Activity [8]	Activity [9]	Activity [10]	Activity [11]	Activity [12]	Activity [13]	Activity [14]	Activity [15]	Activity [16]	Activity [17]	Activity [18]	Activity [19]	Activity [20]
NC[C@H]1O[C@H](O[C@H]2[C@H](O)[C@@H](O[C@H]3O[C@H](CO)[C@@H](O)[C@H](N)[C@H]3O)[C@H](N)C[C@@H]2N)[C@H](O)[C@@H](O)[C@@H]1O	Active	Active	9.3 mm	Active	Active	Active	Active	Active	Active	Active	Active	Active	–	–	–	–	–	–	–	–
CO[C@H]1/C=C/O[C@@]2(C)Oc3c(C)c(O)c4c(O)c(c(/C=N/N5CCN(C)CC5)c(O)c4c3C2=O)NC(=O)/C(C)=C\C=C\[C@H](C)[C@H](O)[C@@H](C)[C@@H](O)[C@@H](C)[C@H](OC(C)=O)[C@@H]1C	–	–	–	–	–	–	–	–	–	–	–	–	Active	Active	inactive	inactive	inactive	inactive	inactive	inactive
